Source: ChEMBL document CHEMBL5154918, “Synthesis and Biological Characterization of a Series of 2-Sulfonamidebenzamides as Allosteric Modulators of MrgX1” (ACS Med Chem Lett, 2022)
pEC50: −log10 of the molar value.

Tests used:
[1] = biological target: T1, Mas-related G-protein coupled receptor member X1 (Homo sapiens, UniProt Q96LB2); experiment: Positive allosteric modulator activity at human MRGPRX1 expressed in HEK293 cells in presence of BAM8-22 by Fluo4-dye based FLIPR assay; format: cell-based
Summary of the method: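 HEK293 cells expressing MrgX1. Compounds tested in the presence of 10 nM BAM8-22. Emax normalized to control compound ML382; mean ± SEM of n = 2 experiments.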

[2] = Microsomal stability in human liver microsomes assessed as intrinsic clearance; format: ADME, Microsome; conditions: read-out: CLH
Summary of the method: (§1)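 Intrinsic clearance measured in human and mouse liver microsomes. Hepatic clearance predicted from it with the well-stirred organ CL model, binding terms excluded.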

[3] = Plasma protein binding in mouse assessed as unbound fraction; format: ADME, cell-free; conditions: read-out: PPB
Summary of the method: (§2)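 Equilibrium dialysis in human and mouse plasma; results expressed as […] fraction unbound.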

[4] = Plasma protein binding in human assessed as unbound fraction; format: ADME, cell-free; conditions: read-out: PPB; summary of the method: as §2
[5] = Microsomal stability in mouse liver microsomes assessed as intrinsic clearance; format: ADME, Microsome; conditions: read-out: CLH; summary of the method: as §1
[6] = biological target: T1, Mas-related G-protein coupled receptor member X1; experiment: Positive allosteric modulator activity at human MRGPRX1 expressed in HEK293 cells assessed as maximal efficacy at 5 uM in presence of BAM8-22 by Fluo4-dye based FLIPR assay relative to control; format: cell-based
[7] = filed as positive allosteric modulator

T1 sequence (Q96LB2 whole entry): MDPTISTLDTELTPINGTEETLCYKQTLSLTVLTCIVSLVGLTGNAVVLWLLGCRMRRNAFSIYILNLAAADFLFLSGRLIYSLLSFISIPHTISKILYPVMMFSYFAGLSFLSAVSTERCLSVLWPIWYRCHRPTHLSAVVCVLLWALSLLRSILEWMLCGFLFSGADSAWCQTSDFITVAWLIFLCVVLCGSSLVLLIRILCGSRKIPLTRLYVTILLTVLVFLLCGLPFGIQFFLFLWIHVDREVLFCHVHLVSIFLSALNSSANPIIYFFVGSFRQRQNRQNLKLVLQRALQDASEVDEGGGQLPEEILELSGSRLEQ

Row | SMILES | pEC50 [1] | Emax [6, 7] [%] | Emax [6] [%] | further results
1 | CCOc1ccccc1-c1nnc(-c2ccccc2NS(=O)(=O)C2CC2)o1 | – | – | 6.7 | –
2 | CCOc1cccnc1NC(=O)c1ccccc1NS(=O)(=O)C1CC1 | – | – | 1.6 | –
3 | Cc1ccc(NS(=O)(=O)C2CC2)c(C(=O)Nc2ccccc2OCC(F)(F)F)c1 | 6.43 | 89.9 | – | –
4 | CCOc1ccccc1NC(=O)c1ccc(F)cc1NS(=O)(=O)C1CC1 | 6.07 | 67.6 | – | –
5 | O=C(Nc1ccccc1OCC(F)(F)F)c1cc(Cl)ccc1NS(=O)(=O)C1CC1 | 6.04 | 103 | – | –
6 | CCOc1ccc(F)cc1NC(=O)c1cc(Cl)ccc1NS(=O)(=O)C1CC1 | 7.26 | 104 | – | CLint scaled [2]: 138 mL/min/kg; fraction unbound [3]: 0.003; fraction unbound [4]: 0.001; CLint scaled [5]: > 2400 mL/min/kg
7 | CCOC1CCCCC1NC(=O)c1ccccc1NS(=O)(=O)C1CC1 (stereo not drawn) | – | – | 24.2 | –
8 | CCOc1ccccc1NC(=O)c1cccc(NS(=O)(=O)C2CC2)c1 | – | – | -44.4 | –
9 | O=C(Nc1cccc2c1OCO2)c1ccccc1NS(=O)(=O)C1CC1 | – | – | 7.4 | –
10 | COc1ccccc1N(C)C(=O)c1ccccc1NS(=O)(=O)C1CC1 | – | – | -11.9 | –
11 | CCS(=O)(=O)Nc1ccc(C)cc1C(=O)Nc1ccccc1OCC(F)(F)F | – | 58.4 | – | –
12 | CCOc1ccccc1NC(=O)c1cc(Cl)ccc1NS(=O)(=O)C1CC1 | 7.27 | 110 | – | CLint scaled [2]: 130 mL/min/kg; fraction unbound [3]: 0.001; fraction unbound [4]: 0.001; CLint scaled [5]: 1470 mL/min/kg
13 | CC1(C)Oc2cccc(NC(=O)c3ccccc3NS(=O)(=O)C3CC3)c2O1 | – | – | -25.6 | –
14 | O=C(Nc1cccc2c1OCCC2)c1ccccc1NS(=O)(=O)C1CC1 | – | – | 27 | –
15 | O=C(Nc1cccc2c1OC(F)(F)O2)c1ccccc1NS(=O)(=O)C1CC1 | – | – | 14.6 | –
16 | CCOc1ccccc1NC(=O)c1ccccc1NS(=O)(=O)C1CC1 | 6.91 | 100 | – | CLint scaled [2]: 61.9 mL/min/kg; fraction unbound [3]: 0.017; fraction unbound [4]: 0.004; CLint scaled [5]: 1060 mL/min/kg
17 | CCOc1ccccc1NC(=O)c1ccncc1NS(=O)(=O)C1CC1 | – | – | 12.1 | –

Row | SMILES | pEC50 [1] | Emax [6, 7] [%] | Emax [6] [%] | further results
18 | CCOc1ccc(F)cc1NC(=O)c1cc(F)ccc1NS(=O)(=O)CC | 7.51 | 136 | – | CLint scaled [2]: 69.1 mL/min/kg; fraction unbound [3]: 0.001; fraction unbound [4]: 0.002; CLint scaled [5]: 1240 mL/min/kg
19 | CCOc1ccccc1NC(=O)c1cc(F)ccc1NS(=O)(=O)CC | 7.01 | 107 | – | CLint scaled [2]: 36 mL/min/kg; fraction unbound [3]: 0.041; fraction unbound [4]: 0.002; CLint scaled [5]: 269 mL/min/kg
20 | CCOc1ccccc1NC(=O)c1ccc(C)cc1NS(=O)(=O)C1CC1 | – | – | 3.2 | –
21 | CCOc1ccccc1NC(=O)c1cc2ccccc2cc1NS(=O)(=O)C1CC1 | – | – | 29.7 | –
22 | CCOc1ccccc1NC(=O)c1cc(F)ccc1NS(=O)(=O)C1CC1 | 6.76 | 102 | – | CLint scaled [2]: 45.4 mL/min/kg; fraction unbound [3]: 0.041; fraction unbound [4]: 0.004; CLint scaled [5]: 383 mL/min/kg
23 | O=C(c1ccccc1NS(=O)(=O)C1CC1)N1CCCc2ccccc21 | – | – | 6.8 | –
24 | CCOc1cccc2nc(-c3ccccc3NS(=O)(=O)C3CC3)[nH]c12 | – | – | 23.8 | –
25 | CCOc1ccccc1Nc1nn(S(=O)(=O)C2CC2)c2ncccc12 | – | – | -11.7 | –
26 | O=C(Nc1ccccc1OCC(F)(F)F)c1ccc(F)cc1NS(=O)(=O)C1CC1 | – | – | 29.1 | –
27 | COc1ccc(NC(=O)c2ccccc2NS(=O)(=O)C2CC2)cc1 | – | – | -15.6 | –
28 | O=C(Nc1cccc2c1OCCO2)c1ccccc1NS(=O)(=O)C1CC1 | 5.05 | – | 37.9 | –
29 | CCOc1ccccc1Nc1nn(S(=O)(=O)C2CC2)c2cccnc12 | – | – | 1.9 | –
30 | CCOc1ccccc1NC(=O)c1ccc2ccccc2c1NS(=O)(=O)C1CC1 | – | – | 8.9 | –
31 | CCS(=O)(=O)Nc1ccc(Cl)cc1C(=O)Nc1ccccc1OCC(F)(F)F | 6.44 | 89.5 | – | –
32 | COCCOc1ccccc1NC(=O)c1ccccc1NS(=O)(=O)C1CC1 | – | – | 20.7 | –
33 | O=C(Nc1ccccc1OC1CCCC1)c1ccccc1NS(=O)(=O)C1CC1 | 5.50 | 80.1 | – | –
34 | O=C(c1ccccc1NS(=O)(=O)C1CC1)N1CCOc2ccccc21 | – | – | 2.7 | –

More lines, main results first:

Row | pEC50 [1] | Emax [6, 7] [%] | Emax [6] [%] | SMILES | further results
35 | 6.30 | 80.8 | – | CCCOc1ccccc1NC(=O)c1ccccc1NS(=O)(=O)C1CC1 | CLint scaled [2]: 116 mL/min/kg; fraction unbound [3]: 0.015; fraction unbound [4]: < 0.003; CLint scaled [5]: 4890 mL/min/kg
36 | 6.39 | 89.2 | – | CCOc1ccccc1NC(=O)c1cc(Cl)ccc1NS(=O)(=O)CC | –
37 | – | – | -10.5 | CCOc1cc(F)ccc1NC(=O)c1ccccc1NS(=O)(=O)C1CC1 | –
38 | 6.66 | 108 | – | CCOc1ccccc1NC(=O)c1cc(C)ccc1NS(=O)(=O)CC | –
39 | 6.36 | 100 | – | CCS(=O)(=O)Nc1ccc(F)cc1C(=O)Nc1ccccc1OCC(F)(F)F | –
40 | – | – | 2.1 | O=C(Nc1ccc2c(c1)OCCO2)c1ccccc1NS(=O)(=O)C1CC1 | –
41 | – | – | 0.1 | CCOc1ccccc1NC(=O)c1ncccc1NS(=O)(=O)C1CC1 | –
42 | – | 59.8 | – | O=C(Nc1ccccc1OCC(F)(F)F)c1cc(F)ccc1NS(=O)(=O)C1CC1 | –
43 | 6.55 | 74 | – | CCOc1ccc(F)cc1NC(=O)c1ccccc1NS(=O)(=O)CC | –
44 | 6.99 | 104 | – | CCOc1ccccc1NC(=O)c1cc(C)ccc1NS(=O)(=O)C1CC1 | CLint scaled [2]: 75.1 mL/min/kg; fraction unbound [3]: 0.043; fraction unbound [4]: 0.003; CLint scaled [5]: 410 mL/min/kg
45 | – | 70.6 | – | CCOc1ccccc1NC(=O)c1ccc(NS(=O)(=O)C2CC2)cc1 | –
46 | – | – | 12.7 | CCOc1ccccc1CNC(=O)c1ccccc1NS(=O)(=O)C1CC1 | –
47 | 5.87 | 61.5 | – | O=C(Nc1ccccc1OCC1CC1)c1ccccc1NS(=O)(=O)C1CC1 | –
48 | 7.10 | 128 | – | CCOc1ccc(F)cc1NC(=O)c1cc(C)ccc1NS(=O)(=O)CC | CLint scaled [2]: 69.3 mL/min/kg; fraction unbound [3]: 0.014; fraction unbound [4]: 0.003; CLint scaled [5]: 1000 mL/min/kg
49 | 5.55 | 83.1 | – | CC(C)Oc1ccccc1NC(=O)c1ccccc1NS(=O)(=O)C1CC1 | –
50 | 5.98 | 66.3 | – | Cc1cc2cccc(NC(=O)c3ccccc3NS(=O)(=O)C3CC3)c2o1 | CLint scaled [2]: 74.9 mL/min/kg; fraction unbound [3]: 0.026; fraction unbound [4]: < 0.003; CLint scaled [5]: 1460 mL/min/kg
51 | 6.30 | 95 | – | O=C(Nc1ccccc1OCC(F)(F)F)c1ccccc1NS(=O)(=O)C1CC1 | CLint scaled [2]: 40.2 mL/min/kg; fraction unbound [3]: 0.022; fraction unbound [4]: 0.004; CLint scaled [5]: 979 mL/min/kg
52 | – | – | 36.1 | CCOc1ccccc1NC(=O)c1ccc(Cl)cc1NS(=O)(=O)C1CC1 | –
53 | – | – | -5.7 | CCOc1ccccc1Nc1nn(S(=O)(=O)C2CC2)c2ccccc12 | –
54 | – | – | 7.5 | CCOc1ccccc1-c1nnc(-c2ccccc2NS(=O)(=O)C2CC2)[nH]1 | –
55 | 4.85 | 53.4 | – | O=C(Nc1cccc2occc12)c1ccccc1NS(=O)(=O)C1CC1 | –
56 | 6.69 | 118 | – | CCOc1ccc(F)cc1NC(=O)c1cc(Cl)ccc1NS(=O)(=O)CC | –
57 | 5.96 | 73.2 | – | CCOc1ccc(NC(=O)c2ccccc2NS(=O)(=O)C2CC2)c(OCC)c1 | –
58 | 5.85 | 91.4 | – | CCS(=O)(=O)Nc1ccccc1C(=O)Nc1ccc(F)cc1OCC(F)(F)F | CLint scaled [2]: 80 mL/min/kg; fraction unbound [3]: 0.021; fraction unbound [4]: 0.005; CLint scaled [5]: 1210 mL/min/kg
